Results: ChEMBL document CHEMBL3352626, “Synthesis and biological evaluation of novel oxindole-based RTK inhibitors as anti-cancer agents” (Bioorg Med Chem, 2014)

Legend:
[1] = Antiproliferative activity against human PM8910 cells at 10 uM after 72 hrs by MTS assay; type: functional
[2] = Antiproliferative activity against human SKBR3 cells at 10 uM after 72 hrs by MTS assay; type: functional, SK-BR-3
Procedure, shortened: (§1)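 Single-concentration screen. Cells at 4 × 10^4 cells/ml, seeded and incubated overnight, then given 10 µM compound in DMSO for 72 h (37 °C, 5% CO2), with DMSO-only controls. MTS added for 4 h and A490 read. Percent inhibition = (1 − OD490 treated/OD490 control) × 100, from triplicate experiments.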

U-251 = assay: Antiproliferative activity against human U251 cells at 10 uM after 72 hrs by MTS assay; type: functional; procedure, shortened: as §1
A549 = assay: Antiproliferative activity against human A549 cells at 10 uM after 72 hrs by MTS assay; type: functional
[3] = Antiproliferative activity against human HCC827 cells at 10 uM after 72 hrs by MTS assay; type: functional
NCI-H1975 = assay: Antiproliferative activity against human NCI-H1975 cells at 10 uM after 72 hrs by MTS assay; type: functional; procedure, shortened: as §1
[4] = Antiproliferative activity against human Bel7402 cells at 10 uM after 72 hrs by MTS assay; type: functional, Bel-7402
[5] = Antiproliferative activity against human SGC7901 cells at 10 uM after 72 hrs by MTS assay; type: functional, SGC-7901
[6] = Antiproliferative activity against human H460 cells at 10 uM after 72 hrs by MTS assay; type: functional, NCI-H460

| SMILES | Activity [1] [%] | Activity [2] [%] | Activity (U-251) [%] | Activity (A549) [%] | Activity [3] [%] | Activity (NCI-H1975) [%] | Activity [4] [%] | Activity [5] [%] | Activity [6] [%] |
| --- | --- | --- | --- | --- | --- | --- | --- | --- | --- |
| O=C1Nc2ccc(Cl)cc2/C1=N/c1ccc2[nH]ccc2c1 | 10.94 | 11.83 | 26.95 | -10.32 | 20.17 | 21.92 | 13.44 | 12.49 | 9.99 |
| O=C1Nc2ccc(Cl)cc2/C1=C/c1c[nH]c2ncccc12 | 29.28 | 10.07 | 5.49 | 34.13 | 25.9 | 48.72 | 34.51 | 31.4 | 48.99 |
| O=C1Nc2ccc(Cl)cc2/C1=N/c1ccc2nc(S)[nH]c2c1 | 10.36 | 8.27 | -4.89 | 11.87 | 19.19 | 26.56 | 10.23 | 4.79 | 5.31 |
| CCOC(=O)c1ccc(/N=C2\C(=O)Nc3ccc(Cl)cc32)c(N2CCOCC2)n1 | 21.97 | 14.58 | 7.69 | 24.53 | 18.58 | 34.78 | 8.58 | 2.89 | 14.19 |
| O=C1Nc2ccc(Cl)cc2/C1=N/c1ccc2ncccc2c1 | 17.04 | 24.97 | -1.16 | 33.82 | 36.53 | 48.22 | 0.92 | 11.48 | 24.3 |
| O=C1Nc2ncccc2/C1=C/c1c[nH]c2ccccc12 | 3.22 | 2.64 | 0.83 | 5.4 | 7.27 | 13.11 | 18.98 | 24.68 | 7.2 |
| O=CN1CCN(c2ccc(/C=C3\C(=O)Nc4ccccc43)cc2)CC1 | 27.47 | 7.42 | 2.24 | 25.54 | 26.61 | 27.15 | 25.97 | 16.5 | 32.06 |
| C=CC(=O)N1CCN(c2ccc(/C=C3\C(=O)Nc4ncccc43)cc2)CC1 | 19.94 | 13.65 | 12.58 | 25.1 | 22.4 | 35.6 | 12.29 | 6.35 | 7.69 |
| O=C1Nc2ccccc2/C1=C/c1ccc(N2CCOCC2)cc1 | 14.19 | 11.93 | 1.92 | 37.09 | 34.26 | 28.96 | 23.53 | 17.89 | 26.56 |
| CCn1c2ccccc2c2cc(/N=C3/C(=O)Nc4ccc(Cl)cc43)ccc21 | 24.55 | 20.02 | 8.03 | 26.46 | 37.81 | 59.78 | 16.52 | 15.22 | 30.28 |
| O=C1Nc2ncccc2/C1=C/c1ccc(N2CCN(C(=O)CCCl)CC2)cc1 | 14.97 | 10.56 | -2.81 | 5.2 | 13.18 | 17.66 | 12.01 | 5.55 | 7.98 |
| O=C1Nc2ncccc2/C1=C/c1ccccc1C(F)(F)F | 29.66 | 5.96 | -5.87 | 11.09 | 1.3 | 31.12 | 7.05 | 13.97 | 16.53 |
| O=C1Nc2ccc(Cl)cc2/C1=N/NC(=O)c1ccco1 | 15.69 | 23.68 | 12.52 | 11.52 | 7.22 | 27.45 | 12.57 | 10.02 | 17.15 |
| O=C1Nc2ncccc2/C1=C/c1ccc(N2CCOCC2)cc1 | -1.48 | 2.52 | -3.95 | 12.18 | 10.19 | 9.21 | 9.16 | 21.38 | 32.46 |
| O=C1Nc2ncccc2/C1=C/c1c[nH]c2ccc(Br)cc12 | 40.59 | 27.26 | 5.06 | 29.66 | 39.64 | 71.46 | 42.22 | 32.51 | 39.48 |
| O=C1Nc2ccc(Cl)cc2/C1=N/c1ccc2cc[nH]c2c1 | 11.93 | 14.03 | -5.47 | 10.2 | 24.95 | 47.6 | 5.59 | -0.27 | 17.08 |
| CCOC(=O)c1ccc(/N=C2\C(=O)Nc3ccc(Cl)cc32)c(Nc2cc(OC)cc(OC)c2)c1 | 42.24 | 41.17 | 7.98 | 32.9 | 41.43 | 65.83 | 28.63 | 64.74 | 57.08 |
| O=CN1CCN(c2ccc(/C=C3\C(=O)Nc4ncccc43)cc2)CC1 | 10.13 | 7.8 | -12.2 | 0.14 | 14.61 | 23.51 | 15.45 | 9.66 | 13.68 |
| O=C1Nc2ncccc2/C1=C/c1ccc(N2CCN(C(=O)c3ccccc3)CC2)cc1 | 13.74 | 9.07 | 3.44 | 10.59 | 21.77 | 35.62 | 17.58 | 15.99 | 17.24 |
| O=C1Nc2ncccc2/C1=C/c1ncc[nH]1 | 0.71 | -0.35 | -2.99 | 6.76 | -5.39 | 22.81 | 3.18 | 12.69 | 13.74 |
| Nc1nc(N2CCOCC2)ccc1/N=C1\C(=O)Nc2ccc(Cl)cc21 | 26.03 | 17.97 | -0.07 | 34.07 | 33.66 | 56.34 | 18.8 | 18.63 | 37.48 |
